According to ChEMBL document CHEMBL1146375, “Synthetic studies on novel benzimidazolopeptides with antimicrobial, cytotoxic and anthelmintic potential” (2007):
≈ marks a conversion by molar mass, not a printed value.

test system: Bacillus subtilis; experiment: Antibacterial activity against Bacillus subtilis NCIM 2063 after 18 hrs by disc diffusion method; format: functional; details: not given
Outline: (§1)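 Modified Kirby-Bauer disc diffusion. Plates inoculated with spore suspension (about 6 × 10⁴ spores mL^-1). Sterile 6 mm paper discs carried test samples at 10 mg mL^-1; ciprofloxacin disc as reference, DMF disc as negative control. Plates held 18 h at 37 °C. Inhibition zone diameters (mm) averaged over triplicate sets.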

SMILES	inhibition zone (IZ) [mm]
Cc1cc2nc(-c3ccc(C(=O)N[C@@H](Cc4cnc[nH]4)C(=O)N[C@@H](Cc4ccc(O)cc4)C(=O)O)cc3)[nH]c2cc1C	13

test system: Staphylococcus aureus; experiment: Antibacterial activity against Staphylococcus aureus NCIM 2079 after 18 hrs by disc diffusion method; format: functional; details: not given; outline: as §1

SMILES	inhibition zone (IZ) [mm]
Cc1cc2nc(-c3ccc(C(=O)N[C@@H](Cc4cnc[nH]4)C(=O)N[C@@H](Cc4ccc(O)cc4)C(=O)O)cc3)[nH]c2cc1C	11

test system: Pseudomonas aeruginosa; experiment: Antibacterial activity against Pseudomonas aeruginosa NCIM 2034 after 18 hrs by disc diffusion method; format: functional; details: not given; outline: as §1

SMILES	inhibition zone (IZ) [mm]
Cc1cc2nc(-c3ccc(C(=O)N[C@@H](Cc4cnc[nH]4)C(=O)N[C@@H](Cc4ccc(O)cc4)C(=O)O)cc3)[nH]c2cc1C	23

test system: Escherichia coli; experiment: Antibacterial activity against Escherichia coli NCIM 2065 after 18 hrs by disc diffusion method; format: functional; details: not given; outline: as §1

SMILES	inhibition zone (IZ) [mm]
Cc1cc2nc(-c3ccc(C(=O)N[C@@H](Cc4cnc[nH]4)C(=O)N[C@@H](Cc4ccc(O)cc4)C(=O)O)cc3)[nH]c2cc1C	17

test system: Candida albicans; experiment: Antifungal activity against Candida albicans MUCC 29 after 48 hrs by disc diffusion method; format: functional; details: not given
Outline: (§2)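 Agar well diffusion on plates inoculated with spore suspension in normal saline from cultures on Sabouraud's broth. Wells punched and loaded with test samples or griseofulvin at 10 mg mL^-1, with DMSO as negative control. Incubated 48 h at 37 °C.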

SMILES	inhibition zone (IZ) [mm]
Cc1cc2nc(-c3ccc(C(=O)N[C@@H](Cc4cnc[nH]4)C(=O)N[C@@H](Cc4ccc(O)cc4)C(=O)O)cc3)[nH]c2cc1C	17

test system: Microsporum audouinii; experiment: Antifungal activity against Microsporum audouinii MUCC 545 after 48 hrs by disc diffusion method; format: functional; details: not given; outline: as §2

SMILES	inhibition zone (IZ) [mm]
Cc1cc2nc(-c3ccc(C(=O)N[C@@H](Cc4cnc[nH]4)C(=O)N[C@@H](Cc4ccc(O)cc4)C(=O)O)cc3)[nH]c2cc1C	10

test system: Trichophyton benhamiae; experiment: Antifungal activity against Trichophyton mentagrophytes MUCC 665 after 48 hrs by disc diffusion method; format: functional, Arthroderma benhamiae; details: not given; outline: as §2

SMILES	inhibition zone (IZ) [mm]
Cc1cc2nc(-c3ccc(C(=O)N[C@@H](Cc4cnc[nH]4)C(=O)N[C@@H](Cc4ccc(O)cc4)C(=O)O)cc3)[nH]c2cc1C	16

test system: Aspergillus niger; experiment: Antifungal activity against Aspergillus niger MUCC 177 after 48 hrs by disc diffusion method; format: functional; details: not given; outline: as §2

SMILES	inhibition zone (IZ) [mm]
Cc1cc2nc(-c3ccc(C(=O)N[C@@H](Cc4cnc[nH]4)C(=O)N[C@@H](Cc4ccc(O)cc4)C(=O)O)cc3)[nH]c2cc1C	17

test system: Bacillus subtilis; experiment: Antibacterial activity against Bacillus subtilis NCIM 2063 after 18 hrs by tube dilution method; format: functional; details: NCIM 2063, 18 h
Outline: (§3)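 Tube dilution MIC. Stock diluted in sterile broth to seven concentrations from 200 to 3.1 […]. Each tube inoculated with one loopful of test bacterium and incubated 18 h at 37 °C. MIC read from presence or absence of growth.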

SMILES	MIC [µg/mL]
Cc1cc2nc(-c3ccc(C(=O)N[C@@H](Cc4cnc[nH]4)C(=O)N[C@@H](Cc4ccc(O)cc4)C(=O)O)cc3)[nH]c2cc1C	6 (≈ 10.6 µM)

test system: Staphylococcus aureus; experiment: Antibacterial activity against Staphylococcus aureus NCIM 2079 after 18 hrs by tube dilution method; format: functional; details: NCIM 2079, 18 h; outline: as §3

SMILES	MIC [µg/mL]
Cc1cc2nc(-c3ccc(C(=O)N[C@@H](Cc4cnc[nH]4)C(=O)N[C@@H](Cc4ccc(O)cc4)C(=O)O)cc3)[nH]c2cc1C	12.5 (≈ 22.1 µM)

test system: Pseudomonas aeruginosa; experiment: Antibacterial activity against Pseudomonas aeruginosa NCIM 2034 after 18 hrs by tube dilution method; format: functional; details: NCIM 2034, 18 h; outline: as §3

SMILES	MIC [µg/mL]
Cc1cc2nc(-c3ccc(C(=O)N[C@@H](Cc4cnc[nH]4)C(=O)N[C@@H](Cc4ccc(O)cc4)C(=O)O)cc3)[nH]c2cc1C	12.5 (≈ 22.1 µM)

test system: Escherichia coli; experiment: Antibacterial activity against Escherichia coli NCIM 2065 after 18 hrs by tube dilution method; format: functional; details: NCIM 2065, 18 h

SMILES	MIC [µg/mL]
Cc1cc2nc(-c3ccc(C(=O)N[C@@H](Cc4cnc[nH]4)C(=O)N[C@@H](Cc4ccc(O)cc4)C(=O)O)cc3)[nH]c2cc1C	25 (≈ 44.1 µM)

test system: Candida albicans; experiment: Antifungal activity against Candida albicans MUCC 29 after 48 hrs by tube dilution method; format: functional; details: not given
Outline: (§4)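 Tube dilution MIC as for bacteria (seven concentrations, 200–3.1 […]), with DMSO in place of DMF. Tubes inoculated with fungal culture and incubated 48 h at 37 °C. MIC read from presence or absence of growth.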

SMILES	MIC [µg/mL]
Cc1cc2nc(-c3ccc(C(=O)N[C@@H](Cc4cnc[nH]4)C(=O)N[C@@H](Cc4ccc(O)cc4)C(=O)O)cc3)[nH]c2cc1C	12.5 (≈ 22.1 µM)

test system: Microsporum audouinii; experiment: Antifungal activity against Microsporum audouinii MUCC 545 after 48 hrs by tube dilution method; format: functional; details: not given; outline: as §4

SMILES	MIC [µg/mL]
Cc1cc2nc(-c3ccc(C(=O)N[C@@H](Cc4cnc[nH]4)C(=O)N[C@@H](Cc4ccc(O)cc4)C(=O)O)cc3)[nH]c2cc1C	25 (≈ 44.1 µM)

test system: Trichophyton benhamiae; experiment: Antifungal activity against Trichophyton mentagrophytes MUCC 665 after 48 hrs by tube dilution method; format: functional, Arthroderma benhamiae; details: not given; outline: as §4

SMILES	MIC [µg/mL]
Cc1cc2nc(-c3ccc(C(=O)N[C@@H](Cc4cnc[nH]4)C(=O)N[C@@H](Cc4ccc(O)cc4)C(=O)O)cc3)[nH]c2cc1C	6 (≈ 10.6 µM)

test system: Eudrilus; experiment: Anthelmintic activity against Eudrilus sp. assessed as mean paralyzing time; format: functional; details: not given
Outline: (§5)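 Earthworms exposed to test suspensions at 2 mg mL^-1 (0.2% w/v), made by triturating compound with Tween 80 (0.5%) and distilled water, then mechanically stirred 30 min. Mebendazole suspension prepared alike as reference. Paralysis and death times recorded; death confirmed by no movement in 50 °C water. Means from triplicate sets.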

SMILES	Time [min]
Cc1cc2nc(-c3ccc(C(=O)N[C@@H](Cc4cnc[nH]4)C(=O)N[C@@H](Cc4ccc(O)cc4)C(=O)O)cc3)[nH]c2cc1C	13.44

test system: Eudrilus; experiment: Anthelmintic activity against Eudrilus sp. assessed as mean death time; format: functional; details: not given
Outline: (§6)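 Earthworms exposed to test suspensions at 2 mg mL−1, prepared by triturating compound with Tween 80 (0.5%) and distilled water, stirring 30 min, then diluting to 0.2% w/v. Mebendazole suspension was made the same way. Death was confirmed by moving worms into 50 °C warm water and looking for movement. Mean death time (min) taken from triplicate sets.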

SMILES	Time [min]
Cc1cc2nc(-c3ccc(C(=O)N[C@@H](Cc4cnc[nH]4)C(=O)N[C@@H](Cc4ccc(O)cc4)C(=O)O)cc3)[nH]c2cc1C	23.08

test system: not listed separately; experiment: Growth inhibition of DLA cells at 500 ug/mL after 3 hrs; format: functional; details: Mus musculus
Outline: (§7)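 DLA and EAC cells passaged intraperitoneally in albino mice, harvested after 15–20 days and adjusted to 1 × 10⁶ cells/mL. Dilutions in Dulbecco's medium (500–31.25, some down to 3.91 µg/mL; 5-FU reference) mixed 1:1 with cells and held 3 h at 37 °C. Trypan blue exclusion gave % growth inhibition; CTC50 by graphical extrapolation.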

SMILES	inhibition at 500 µg/mL [%]
Cc1cc2nc(-c3ccc(C(=O)N[C@@H](Cc4cnc[nH]4)C(=O)N[C@@H](Cc4ccc(O)cc4)C(=O)O)cc3)[nH]c2cc1C	26.3

test system: not listed separately; experiment: Growth inhibition of DLA cells at 250 ug/mL after 3 hrs; format: functional; details: Mus musculus; outline: as §7

SMILES	inhibition at 250 µg/mL [%]
Cc1cc2nc(-c3ccc(C(=O)N[C@@H](Cc4cnc[nH]4)C(=O)N[C@@H](Cc4ccc(O)cc4)C(=O)O)cc3)[nH]c2cc1C	18.4

test system: not listed separately; experiment: Growth inhibition of DLA cells at 125 ug/mL after 3 hrs; format: functional; details: Mus musculus; outline: as §7

SMILES	inhibition at 125 µg/mL [%]
Cc1cc2nc(-c3ccc(C(=O)N[C@@H](Cc4cnc[nH]4)C(=O)N[C@@H](Cc4ccc(O)cc4)C(=O)O)cc3)[nH]c2cc1C	21

test system: not listed separately; experiment: Growth inhibition of DLA cells at 62.5 ug/mL after 3 hrs; format: functional; details: Mus musculus; outline: as §7

SMILES	inhibition at 62.5 µg/mL [%]
Cc1cc2nc(-c3ccc(C(=O)N[C@@H](Cc4cnc[nH]4)C(=O)N[C@@H](Cc4ccc(O)cc4)C(=O)O)cc3)[nH]c2cc1C	10.5

test system: not listed separately; experiment: Growth inhibition of DLA cells at 31.25 ug/mL after 3 hrs; format: functional; details: Mus musculus; outline: as §7

SMILES	inhibition at 31.25 µg/mL [%]
Cc1cc2nc(-c3ccc(C(=O)N[C@@H](Cc4cnc[nH]4)C(=O)N[C@@H](Cc4ccc(O)cc4)C(=O)O)cc3)[nH]c2cc1C	13.2

test system: not listed separately; experiment: Growth inhibition of DLA cells after 3 hrs; format: functional; details: Mus musculus; outline: as §7

SMILES	CC50 [µM]
Cc1cc2nc(-c3ccc(C(=O)N[C@@H](Cc4cnc[nH]4)C(=O)N[C@@H](Cc4ccc(O)cc4)C(=O)O)cc3)[nH]c2cc1C	> 883

test system: not listed separately; experiment: Growth inhibition of EAC cells at 500 ug/mL after 3 hrs; format: functional; details: Mus musculus, Ehrlich; outline: as §7

SMILES	inhibition at 500 µg/mL [%]
Cc1cc2nc(-c3ccc(C(=O)N[C@@H](Cc4cnc[nH]4)C(=O)N[C@@H](Cc4ccc(O)cc4)C(=O)O)cc3)[nH]c2cc1C	10.7

test system: not listed separately; experiment: Growth inhibition of EAC cells at 250 ug/mL after 3 hrs; format: functional; details: Mus musculus, Ehrlich; outline: as §7

SMILES	inhibition at 250 µg/mL [%]
Cc1cc2nc(-c3ccc(C(=O)N[C@@H](Cc4cnc[nH]4)C(=O)N[C@@H](Cc4ccc(O)cc4)C(=O)O)cc3)[nH]c2cc1C	7.14

test system: not listed separately; experiment: Growth inhibition of EAC cells at 125 ug/mL after 3 hrs; format: functional; details: Mus musculus, Ehrlich; outline: as §7

SMILES	inhibition at 125 µg/mL [%]
Cc1cc2nc(-c3ccc(C(=O)N[C@@H](Cc4cnc[nH]4)C(=O)N[C@@H](Cc4ccc(O)cc4)C(=O)O)cc3)[nH]c2cc1C	7.14

test system: not listed separately; experiment: Growth inhibition of EAC cells at 62.5 ug/mL after 3 hrs; format: functional; details: Mus musculus, Ehrlich; outline: as §7

SMILES	inhibition at 62.5 µg/mL [%]
Cc1cc2nc(-c3ccc(C(=O)N[C@@H](Cc4cnc[nH]4)C(=O)N[C@@H](Cc4ccc(O)cc4)C(=O)O)cc3)[nH]c2cc1C	3.57

test system: not listed separately; experiment: Growth inhibition of EAC cells at 31.25 ug/mL after 3 hrs; format: functional; details: Mus musculus, Ehrlich; outline: as §7

SMILES	inhibition at 31.25 µg/mL [%]
Cc1cc2nc(-c3ccc(C(=O)N[C@@H](Cc4cnc[nH]4)C(=O)N[C@@H](Cc4ccc(O)cc4)C(=O)O)cc3)[nH]c2cc1C	3.57

test system: not listed separately; experiment: Growth inhibition of EAC cells after 3 hrs; format: functional; details: Mus musculus, Ehrlich; outline: as §7

SMILES	CC50 [µM]
Cc1cc2nc(-c3ccc(C(=O)N[C@@H](Cc4cnc[nH]4)C(=O)N[C@@H](Cc4ccc(O)cc4)C(=O)O)cc3)[nH]c2cc1C	> 883

test system: not listed separately; experiment: Anthelmintic activity against Megascoplex konkanensis ICARBC 211 assessed as mean paralyzing time; format: functional; details: not given; outline: as §5

SMILES	TIME [h]
Cc1cc2nc(-c3ccc(C(=O)N[C@@H](Cc4cnc[nH]4)C(=O)N[C@@H](Cc4ccc(O)cc4)C(=O)O)cc3)[nH]c2cc1C	0.226

test system: not listed separately; experiment: Anthelmintic activity against Megascoplex konkanensis ICARBC 211 assessed as mean death time; format: functional; details: not given; outline: as §5

SMILES	TIME [h]
Cc1cc2nc(-c3ccc(C(=O)N[C@@H](Cc4cnc[nH]4)C(=O)N[C@@H](Cc4ccc(O)cc4)C(=O)O)cc3)[nH]c2cc1C	0.37

test system: Pontoscolex corethrurus; experiment: Anthelmintic activity against Pontoscolex corethrurus ICARBC 408 assessed as mean paralyzing time; format: functional; details: not given; outline: as §5

SMILES	Time [min]
Cc1cc2nc(-c3ccc(C(=O)N[C@@H](Cc4cnc[nH]4)C(=O)N[C@@H](Cc4ccc(O)cc4)C(=O)O)cc3)[nH]c2cc1C	17.47

test system: Pontoscolex corethrurus; experiment: Anthelmintic activity against Pontoscolex corethrurus ICARBC 408 assessed as mean death time; format: functional; details: not given; outline: as §6

SMILES	Time [min]
Cc1cc2nc(-c3ccc(C(=O)N[C@@H](Cc4cnc[nH]4)C(=O)N[C@@H](Cc4ccc(O)cc4)C(=O)O)cc3)[nH]c2cc1C	29.02
